Measurements of several laboratories.
Target: Myosin light chain kinase, smooth muscle (MYLK, Homo sapiens, UniProt Q15746)

Structure (SMILES) | test | test system | conditions | measurement | value
Cn1c2c(Cl)c(Cl)ccc2c2cc[nH]c(=O)c21 | thermal stability, DSF |  | 10 µM | ΔTm | 2.4 °C
Nc1nc(Nc2ccccc2)sc1C(=O)c1c(F)cccc1F | enzyme activity, inhibitor |  | 10 µM | remaining activity | 29%
O=C(NC[C@@H]1[C@H]2CN(C(=O)OCc3cc(C(F)(F)F)cc(C(F)(F)F)c3)C[C@@H]12)c1ccc2[nH]nnc2c1 | cell-free assay, competition with immobilised ligand |  | 1 µM | remaining binding | 88%
COc1cc(Nc2cnc(C#N)c(O[C@H](C)CN(C)C)n2)ncc1-c1cnn(C)c1 | enzyme activity, inhibitor, radiometric |  | 1 µM | remaining activity | 80%
Cc1cnn2ncc(-c3ccnc(N(C)C)n3)c2c1 | binding |  | 1 µM | remaining binding | 99%
Cn1cnc(Br)c1C1=CN(c2ncnc3[nH]cnc23)CCS1 | enzyme activity, inhibitor, radiometric |  | 2 µM | inhibition | 93.4%
CN(c1ncccc1CNc1nc(Nc2ccc3c(c2)CC(=O)N3)ncc1C(F)(F)F)S(C)(=O)=O | enzyme activity, inhibitor |  | 1 µM | inhibition | 16.6%
Cn1c(=O)n(-c2ccc(C(C)(C)C#N)cc2)c2c3cc(-c4cnc5ccccc5c4)ccc3ncc21 | enzyme activity, inhibitor |  | 10 µM | remaining activity | 109%
COc1ccc2c(c1)O[C@@H](c1ccc(OC)c(OC)c1)C[C@H]2NC(=O)C1(c2ccc3c(c2)OC(F)(F)O3)CC1 | cell-free assay, competition with immobilised ligand |  | 1 µM | remaining binding | 85%
O=C1c2ccccc2-c2n[nH]c3cccc1c23 | enzyme activity, inhibitor |  | 0.5 µM | activity vs control | 48%
O=C(N1CCS(=O)(=O)CC1)N1C[C@H](c2ccc(OC(F)(F)F)cc2)C[C@H](c2nc(C3CC3)no2)C1 | cell-free assay, competition with immobilised ligand |  | 1 µM | remaining binding | 100%
CC(C)(O)[C@H]1CC[C@H](Nc2ccc3ncc(-c4cccc(C(F)(F)F)c4)n3n2)CC1 | enzyme activity, inhibitor |  | 1 µM | remaining activity | 99.8%
N#CCCc1ccc2c(c1)-c1[nH]c3ccc([N+](=O)[O-])cc3c1CC(=O)N2 | cell-free assay |  | 0.5 µM | remaining signal | 95.2%
CCN1CCN(Cc2ccc(NC(=O)c3ccc(C)c(Oc4ccnc5[nH]ccc45)c3)cc2C(F)(F)F)CC1 | target engagement in cells, inhibitor, chemoproteomics | Huh-7 | 1 µM | inhibition | -23.4%
CN1CC(Oc2cnc(C#N)cc2-c2ccn3nc(NC(=O)C4CC4)cc3c2)C1 | enzyme activity, inhibitor |  | 1 µM | inhibition | -19%
CC(C)(C)C(=O)c1sc(NC2CCCCC2)nc1N | enzyme activity, inhibitor |  | 10 µM | remaining activity | 74%
CC(C)(C)c1nc2c(s1)c1nc(N)ncc1c1ccc(NS(=O)(=O)c3c(F)cccc3F)c(F)c12 | enzyme activity, inhibitor, radiometric |  | 1 µM | remaining activity | 87%
Cc1c(NC(=O)c2cc(C(N)=O)nc3cc(F)ccc23)c(C(F)(F)F)nn1Cc1ccc(C#N)cc1 | binding, competition with immobilised ligand |  | 1 µM | remaining binding | 65%
O=C(Nc1cnn(-c2csc(C(=O)NC3COC3)c2)c1)Nc1ccccc1Cl | enzyme activity, inhibitor |  | 5 µM | remaining activity | 97.5%
Cc1cc(NC(=O)c2cccc3cc(-c4cccc5[nH]nc(N)c45)ccc23)ccc1F | enzyme activity, inhibitor |  | 0.1 µM | activity vs control | 89%
CNC(=O)Nc1ccc2c(c1)[C@@]1(CC2)OC(=O)N(CC(=O)N(Cc2ccc(F)cc2)[C@@H](C)C(F)(F)F)C1=O | cell-free assay, competition with immobilised ligand |  | 1 µM | remaining binding | 88%
Oc1ccc(-c2nc(-c3ccncc3)c(-c3ccc(F)cc3)[nH]2)cc1 | cell-free assay |  | 0.5 µM | remaining signal | 106%
CC(=O)Nc1c(C(C)=O)c(=O)n(C)c2nc(-c3ccc(Cl)cc3Cl)c(-c3ccc(Cl)cc3)cc12 | cell-free assay, competition with immobilised ligand |  | 1 µM | remaining binding | 100%
Cn1cncc1C1=CN(c2ncnc3[nH]cnc23)CCS1 | enzyme activity, inhibitor, radiometric |  | 2 µM | inhibition | 91.1%
CO[C@H]1CC[C@H](CNc2ccc(S(=O)(=O)NC(=O)c3ccc(N4CCN(CC5=C(c6ccc(Cl)cc6)CC(C)(C)CC5)CC4)cc3Oc3cnc4[nH]ccc4c3)cc2[N+](=O)[O-])CC1 | cell-free assay, competition with immobilised ligand |  | 1 µM | remaining binding | 50%
COc1cc(Cl)c(C(=O)N[C@@H](CN[C@H]2CC[C@@H](N)CC2)Cc2ccc(C#N)cc2)cc1-c1ccc(CN[C@H](C)c2ccc(C)cc2)o1 | enzyme activity, inhibitor |  | 1 µM | remaining activity | 95%
